Tcruzi prolif – blocks T. cruzi growth in NIH3T3 culture; AID 624255; T. cruzi beta-gal in NIH3T3, GalScreen luminescence, 90 h; actives 5.9% (n = 77,000); inhibition, % at 8.34 µM;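 active = mean inhibition above about 93%, with at least 55% of replicates each passing it, limit read from the data, passing the limit was not always enough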
Pf Dd2 growth – P. falciparum Dd2 growth inhibition; SYBR Green, 72 h; stronger effect = lower value; activity change, % at 10 µM; actives 2.3% (n = 94,000); in the data active = activity change below about -80%
GASC1 inh – inhibitors of human demethylase GASC-1 KDM4C; AID 720574; Q9H3R0; inhibition, % at 12.5 µM; GST-KDM4C 2-372, H3K9me3 peptide, LANCE TR-FRET; actives 0.15% (n = 96,000);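 active = mean replicate inhibition above about 25%, with at least 55% of replicates also reaching it, limit read from the data, passing the limit was not always enough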
Target sequence (Q9H3R0 2-372 limits assumed): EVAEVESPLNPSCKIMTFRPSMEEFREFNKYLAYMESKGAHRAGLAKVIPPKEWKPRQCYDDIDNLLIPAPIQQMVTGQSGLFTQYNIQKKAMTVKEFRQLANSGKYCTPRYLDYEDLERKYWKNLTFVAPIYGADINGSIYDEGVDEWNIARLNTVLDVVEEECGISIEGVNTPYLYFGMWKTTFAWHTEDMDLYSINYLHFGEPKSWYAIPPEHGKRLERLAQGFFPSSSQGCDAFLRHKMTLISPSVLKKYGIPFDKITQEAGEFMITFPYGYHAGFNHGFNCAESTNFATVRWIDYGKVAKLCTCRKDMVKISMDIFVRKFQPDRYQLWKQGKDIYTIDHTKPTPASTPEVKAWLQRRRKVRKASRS
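Material: N-terminal GST-fused human GASC-1 (KDM4C) fragment, residues 2-372. Input: 10 nM enzyme. Incubation: enzyme reaction 30 min, then detection 60 min, both room temperature. Doses: one test concentration per compound. Read-out basis: inhibition from TR-FRET ratio decrease. Detection: LANCE TR-FRET, excitation 340 nm, emissions 618 and 671 nm.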
IDH1 mut inh – blocks human IDH1 R132H reductase activity; inhibition, % at 10 µM; O75874; diaphorase/resazurin fluorescence, 60 min; actives 0.18% (n = 70,000); in the data active = inhibition above about 34%
Hits are given with their value; – = inactive; ? = inconclusive; · = no result given. Rows were chosen to be rich in hits. Some 5.9% of all compounds tested hit in one or more screens of this group.

SMILES	Tcruzi prolif	Pf Dd2 growth	GASC1 inh	IDH1 mut inh
COc1cccc(S(=O)(=O)N2CCCCN3[C@@H](CO)[C@@H](c4ccc(C#CCC(C)C)cc4)[C@@H]3C2)c1	–	-84	–	·
C[C@@H]1CCCCO[C@@H](CN(C)Cc2ccc(C(F)(F)F)cc2)[C@@H](C)CN([C@H](C)CO)C(=O)c2cc(NC(=O)C3CCCCC3)ccc2O1	–	–	–	–
CCC(Sc1nnc2sc3ccccc3n12)C(=O)O (stereo unspecified)	·	·	·	–
C[C@H](CO)N1C[C@H](C)[C@@H](CN(C)C(=O)Cc2cccnc2)Oc2cc(C#Cc3ccccc3F)ccc2S1(=O)=O	·	-84	–	·
C[C@H]1CN([C@@H](C)CO)S(=O)(=O)c2ccc(C#CC3CC3)cc2O[C@@H]1CN(C)Cc1cccc(F)c1	·	–	–	–
O=C(Nc1cccc(Cl)c1)c1ccc(NCc2ccco2)c([N+](=O)[O-])c1	·	·	·	–
CO[C@@H]1CN(C)C(=O)c2ccc(NC(=O)c3nc4ccccc4s3)cc2OC[C@H](C)N(Cc2ccncc2)C[C@@H]1C	·	-95.9	–	–
O=C(c1cccnc1)N1CCCCN2[C@H](CO)[C@@H](c3ccc(C#Cc4ccccn4)cc3)[C@H]2C1	–	–	–	·
COc1ccc(NC(=O)Nc2ccc3c(c2)CC(=O)N([C@@H](C)CO)C[C@H](C)[C@@H](CN(C)Cc2ccc(C(=O)Nc4ccccc4N)cc2)O3)cc1	·	-88	–	·
C[C@@H]1CN([C@H](C)CO)C(=O)c2cc(NC(=O)c3ccccc3)ccc2O[C@@H](C)CCCCO[C@H]1CN(C)S(=O)(=O)c1ccc(Cl)cc1	–	-85	–	·
COc1ccc2c3c([nH]c2c1)[C@@H](CO)N(C(=O)CN(C)C)CC31CN(CC2CCCC2)C1	·	-86	–	·
CN(CC(=O)Nc1ccccc1C#N)S(=O)(=O)c1cc(Cl)ccc1Cl	·	·	·	–
COc1cccc(NC(=O)CSc2nc3ccccc3c(=O)n2-c2cccc(C(F)(F)F)c2)c1	·	·	·	–
COc1cccc(C#Cc2ccc([C@H]3[C@@H](CO)N(C(=O)C4CCCC4)[C@H]3C#N)cc2)c1	·	-93.5	–	·
COC(=O)CC(O)(CCCC(C)(C)O)C(=O)O[C@@H]1C(OC)=C[C@]23CCCN2CCc2cc4c(cc2[C@@H]13)OCO4 (stereo partly specified)	·	·	·	–
CCC(=O)N1CC2(C1)[C@@H](c1ccc(-c3cccc(OC)c3)cc1)[C@@H](CO)N2C(C)=O	·	-90	–	·
COc1cccc(NC(=O)N(C)C[C@@H]2Oc3cc(C#Cc4ccncc4)ccc3S(=O)(=O)N([C@H](C)CO)C[C@@H]2C)c1	–	?	–	–
C[C@@H]1CN([C@H](C)CO)C(=O)c2cccc(NC(=O)Nc3cccc4ccccc34)c2O[C@@H]1CN(C)S(=O)(=O)c1ccccc1	–	-81	–	·
COc1ccc(S(=O)(=O)Nc2ccc3c(c2)C(=O)N([C@@H](C)CO)C[C@H](C)[C@@H](CN(C)S(=O)(=O)c2ccccc2)OCCCC[C@@H](C)O3)cc1	·	-88	–	–
C[C@@H]1CCCCO[C@@H](CN(C)Cc2ccc(C(=O)Nc3ccccc3N)cc2)[C@@H](C)CN([C@H](C)CO)C(=O)c2cc(NC(=O)c3ccncc3)ccc2O1	·	-85	–	–
C[C@@H]1CCCCO[C@H](CN(C)C(=O)c2ccccc2)[C@@H](C)CN([C@@H](C)CO)C(=O)c2cc(NC(=O)Nc3cccc4ccccc34)ccc2O1	–	-82	–	·
COc1ccc(S(=O)(=O)Nc2ccc3c(c2)C(=O)N([C@H](C)CO)C[C@@H](C)[C@@H](CN(C)S(=O)(=O)c2ccc(Cl)cc2)OCCCC[C@@H](C)O3)cc1	–	-89	–	·
CCC(C)Nc1nc(OC)nc(Oc2ccc(=O)[nH]n2)n1 (stereo unspecified)	·	·	·	–
COc1ccc(S(=O)(=O)Nc2ccc3c(c2)C(=O)N([C@@H](C)CO)C[C@@H](C)[C@@H](CN(C)S(=O)(=O)c2ccc(C)cc2)OCCCC[C@H](C)O3)cc1	·	–	–	–
CCn1c2ccccc2n2c(SCCOc3ccc(C)cc3)nnc12	·	·	·	–
C[C@@H]1CCCCO[C@@H](CN(C)S(=O)(=O)c2ccc(F)cc2)[C@H](C)CN([C@H](C)CO)C(=O)c2cc(NS(=O)(=O)c3ccc(Cl)cc3)ccc2O1	–	–	–	·
C[C@H]1CN([C@@H](C)CO)S(=O)(=O)c2ccc(C#Cc3ccc(F)cc3)cc2O[C@@H]1CN(C)C(=O)NC1CCCCC1	–	–	–	–
